Sampled rows, rich in hits. Any-hit rate of the full collection: about 3.7%.
FXN GAA850 act: FXN promoter activators, primary screen, cell-based, luciferase luminescence, HEK293 lucGAA850 | HEK293 lucGAA850 FXN promoter luciferase reporter, 24 h; percent of 10 µM SAHA response | AID 540364, 2011 | activation, % at 6 µM | 360,000 compounds, 0.56% hits;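 active means activation above the average of all compounds screened plus 3 SD, cutoff fixed separately per campaign, cut at about 7.5% in these data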;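 further: 0% = DMSO wells and 100% = 10 µM SAHA wells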
JMJD2C inh: inhibitors of GASC-1 histone demethylase, primary screen, biochemical, fluorescence, DELFIA europium; Lysine-specific demethylase 4C (Homo sapiens), Q9H3R0; GST-JMJD2C(1-420) H3K9me3 demethylation; inhibition, % at 2.35 µM; 330,000 compounds, 0.069% hits;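 active means more than half of a compound's replicate wells show inhibition beyond 50%, single wells judged on their own value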;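 further: signal counts dimethyl H3K9 product captured on neutravidin plate; 0% = median of DMSO wells and 100% = 0.3 times that DMSO median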
Target sequence (Q9H3R0 1-420 limits assumed): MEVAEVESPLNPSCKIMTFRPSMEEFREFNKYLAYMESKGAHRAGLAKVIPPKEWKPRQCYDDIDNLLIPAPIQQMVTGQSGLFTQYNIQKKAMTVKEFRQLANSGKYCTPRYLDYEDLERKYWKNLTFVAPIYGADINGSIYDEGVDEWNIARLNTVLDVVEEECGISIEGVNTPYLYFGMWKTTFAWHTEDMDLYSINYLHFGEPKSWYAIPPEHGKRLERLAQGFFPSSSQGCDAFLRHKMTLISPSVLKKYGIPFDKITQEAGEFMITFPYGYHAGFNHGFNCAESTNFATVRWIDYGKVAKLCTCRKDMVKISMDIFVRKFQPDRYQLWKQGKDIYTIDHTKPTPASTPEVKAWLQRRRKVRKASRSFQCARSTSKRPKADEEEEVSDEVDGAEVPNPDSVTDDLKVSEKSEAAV
SR-BI DiI inh: inhibitors of SR-BI mediated HDL lipid uptake, primary screen, ldlA[mSR-BI] cells, fluorescence, single point | 320,000 compounds, 0.96% hits | Scavenger receptor class B member 1 (Mus musculus), Q61009 | ldlA[mSR-BI] CHO cells, DiI-HDL uptake fluorescence, 3 h | inhibition, % at 12.5 µM;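 active means mean replicate inhibition of at least 70% and a set share of replicates each scoring 70 or more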;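 further: 0% = median of neutral control wells and 100% = median of positive control wells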
AHR act: AHR activators, primary screen, cell-based, luminescence, luciferase reporter, human | Aryl hydrocarbon receptor (Homo sapiens), P35869 | AHR-responsive luciferase reporter cells | activation, % at 5 µM | 320,000 compounds, 2.5% hits; in the data active means activation above about 47%;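 further: 0% = vehicle wells and 100% = reference agonist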
SR-BI DiI-HDL act: activators of SR-BI mediated DiI-HDL uptake, primary screen, ldlA[mSR-BI] CHO cells, DiI fluorescence; 3 h; 100 = double the neutral-control signal; activation, % at 12.5 µM; 320,000 compounds, 0.096% hits;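 active means mean replicate activation of at least 60% and every replicate at or above 60%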;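 further: 0% = median plate neutral-control signal and 100% = twice that signal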
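Test system: SR-BI-overexpressing, LDLR-lacking CHO cells; Medium: Ham's F12 with 0.5% BSA, HEPES 25 mM, pH 7.4; Schedule: 3 h, 37 °C; Technique: bottom-read fluorescence, 550/595 nm.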
The depositor's hits bear a star; ? = inconclusive; nt = no result shown.

SMILES | FXN GAA850 act | JMJD2C inh | SR-BI DiI inh | AHR act | SR-BI DiI-HDL act
COc1ccc(-c2sc3ccc(N4CCOCC4)cc3c2C#CC(C)(C)O)cc1 | 3 | -2 | 58 | 49* | -58
CC1(Cc2cc(Cl)ccc2C(F)(F)F)C(=O)Nc2cc(-c3ccccc3Cl)ccc21 (stereo not drawn) | -2 | nt | nt | nt | nt
OC[C@@H]1CN(Cc2ccc(F)cc2)C[C@H](n2cnc3c(N4CCOCC4)ncnc32)O1 | -1 | nt | nt | nt | nt
COc1ccc2c(c1)-c1nc(NC(=O)c3ccco3)sc1CC2 | 7 | 3 | 78* | 15 | -78
CCOc1cccc(C(=O)Nc2nnc(-c3ccco3)s2)c1 | 0 | 0 | -9 | 48* | 9
COc1ccc(NC(=O)C(NC(=O)Cc2cccs2)c2ccccc2)cc1 (stereo not drawn) | -3 | 6 | -2 | 0 | 2
COc1cccc(NC(=O)Cn2c(=O)n(CCC(=O)NC3CCN(Cc4ccccc4)CC3)c(=O)c3ccccc32)c1 | 1 | 0 | nt | 0 | nt
CCCCCC(=O)Nc1nc(C)c(-c2csc(Nc3ccccc3OCC)n2)s1 | -1 | 4 | 64 | 67* | -64
COC(=O)c1ccc(NC(=O)C(=O)c2c[nH]c3ccccc23)cc1 | 2 | 2 | 24 | 30 | -24
O=C(Nc1ccc2c(c1)oc1ccccc12)c1ccc2c(c1)OCO2 | 3 | -13 | 38 | -5 | -38
Cc1ccccc1Nc1nc(N)nc(CSc2nc3ccccc3s2)n1 | 4 | -1 | 24 | 39 | -24
CCOc1c(Br)cc(/C=C2/SC(=O)N(CC(=O)N3CCCC3)C2=O)cc1OC | -1 | 4 | 60 | 1 | -60
O=C(Cc1ccc(NC2=NC3CS(=O)(=O)CC3S2)cc1)NCc1ccccc1 (stereo not drawn) | 0 | 17 | -30 | -2 | 30
Cc1nc(N2CCC(C)CC2)c2c(C)c(C(=O)Nc3ccc(C)c(F)c3)sc2n1 | 2 | -3 | 87* | 4 | -87
Cc1cn([C@H]2C[C@H](O)[C@@H](CNC(=O)[C@H](N)Cc3cscn3)O2)c(=O)[nH]c1=O | 1 | nt | nt | nt | nt
O=C(Nc1ccc(Cl)cc1C(F)(F)F)c1ccc(Cl)cc1 | 3 | -9 | -11 | 0 | 11
Cc1cccc(-c2nnn(C/C(N)=N/O)n2)c1 | 0 | 12 | -22 | 2 | 22
CN(c1ccccc1)S(=O)(=O)c1cccc(C(=O)Nc2ccc(N3CCOCC3)cc2)c1 | -2 | nt | 86* | nt | -86
O=C(NNc1c2ccccc2nc2ccccc12)c1ccccc1Cl | 3 | -2 | 53 | 58* | -53
COc1cc(-c2noc(C)c2C#Cc2nccn2C)cc(OC)c1OC | -2 | 9 | 16 | 66* | -16
O=C(NN1CCOCC1)c1cc(-c2ccc(Br)cc2)nc2ccccc12 | 0 | -1 | 38 | 58* | -38
Cc1ccc(CS(=O)(=O)c2ncc(Cl)c(C(=O)Nc3ccc(OC(F)F)cc3)n2)cc1 | -2 | -21 | 8 | 16 | -8
CNC[C@H]1Oc2c(NS(=O)(=O)c3ccccc3)cccc2C(=O)N([C@H](C)CO)C[C@@H]1C | 1 | 10 | -17 | 1 | 17
CCOc1ccccc1NC(=O)Cn1[nH]c(=O)c2ccccc2c1=O | -3 | -1 | 20 | 64* | -20
COC(=O)C(C)Oc1ccc(Cl)c(CN2OCC(C)(C)C2=O)c1 (stereo not drawn) | 2 | -4 | -5 | 1 | 5
SMILES | FXN GAA850 act | JMJD2C inh | SR-BI DiI inh | AHR act | SR-BI DiI-HDL act
COn1c(=O)c(-c2ccc(C)cc2)[n+]([O-])c2ccccc21 | 5 | -5 | 5 | 31 | -5
Cc1nnc(SCC(=O)Nc2sccc2C#N)s1 | 0 | 0 | -2 | 20 | 2
Cn1c(C(=O)NCC2CCCO2)cc2c(=O)[nH]c3ccccc3c21 (stereo not drawn) | 1 | 4 | -16 | 12 | 16
Nc1nc2nc(-c3ccccc3)cc(C(F)(F)F)c2s1 | 3 | -7 | -6 | 68* | 6
CC(C)=CCCC1(C)C=Cc2c(c(C)cc3c2[nH]c2cc(O)ccc23)O1 (stereo not drawn) | 0 | -11 | 107* | 3 | -107
Cn1c(C=O)c(C#Cc2ccccc2)c2ccccc21 | 0 | 0 | 22 | 73* | -22
Cc1ccc(N2N=C(c3ccc(F)cc3)CC2c2ccco2)cc1 (stereo not drawn) | 0 | -6 | 79* | 1 | -79
Oc1c(/C=N/Nc2cccc3cccnc23)ccc2ccccc12 | 3 | -13 | 30 | 48* | -30
Cc1nn(C)c(C)c1NC(=O)COc1ccc(Cl)cc1Br | -2 | -4 | 20 | -7 | -20
Cc1ccc(NC(=O)c2csc(-c3ccccc3)c2C)cc1 | -6 | nt | 14 | nt | -14
NNC(=O)c1cc(-c2ccccc2)sc1N | -1 | -7 | nt | 56* | nt
CCN(C[C@H]1N[C@@](Cc2ccccc2)(C(=O)OC)[C@H]2C(=O)N(Cc3ccccc3)C(=O)[C@@H]12)S(=O)(=O)c1ccccc1 | -1 | 61* | 22 | -2 | -22
Cc1c(N=Nc2c(-c3ccc([N+](=O)[O-])cc3)[nH]n(C(N)=S)c2=O)cccc1[N+](=O)[O-] | -1 | nt | 92* | nt | -92
NS(=O)(=O)c1ccc(NC(=O)COC(=O)COc2ccc(Br)cc2)cc1 | -1 | 52 | nt | 1 | nt
C/C(CCC1CC(C)OC1=O)=N\NC(N)=S (stereo not drawn) | 3 | -14 | 71* | 0 | -71
CCOc1ccc(-c2c(C(=O)N/N=C/c3ccc(C)o3)nnn2-c2nonc2N)cc1 | -1 | -1 | 76* | -5 | -76
O=C(NCc1ccc(Cl)cc1)C(=O)c1cn(CC(=O)N2CCOCC2)c2ccccc12 | 3 | -2 | 5 | 2 | -5
CCCCNC(=O)c1[nH]c(C)c(C(C)=O)c1C | -1 | -4 | -18 | 67* | 18
COc1cc(C(=O)O)cc(NC(=O)c2cccs2)c1OC | 4 | 1 | 8 | 2 | -8
Oc1ccc(Nc2nc(-c3cccnc3)cs2)cc1 | 9.0* | 4 | 21 | 74* | -21
COc1ccccc1NC(=O)c1cc(C)nc2ccccc12 | 0 | -14 | ? | 74* | -71
Oc1ccc(Br)cc1-c1cc(-c2ccccc2Cl)[nH]n1 | 5 | 8 | 57 | 47 | -57
COc1ccc(/C=C(/C#N)c2cccnc2)cc1OC | 2 | 7 | 28 | 64* | -2
CCCCCCSc1cc(-c2nc3cnccn3c2NCc2ccccc2)ccc1OC | 3 | 1 | 39 | 49* | -39
Cc1cc(Nc2ccc(Br)cc2)nc(-c2ccccc2O)n1 | -1 | -5 | 75* | 14 | -75
COc1ccc(NC(=O)N2CCC(n3nnc4cc(C)ccc43)CC2)cc1 | -1 | -13 | 53 | -6 | -53

Screening data from PubChem BioAssay.
